Assay results taken from ChEMBL document CHEMBL4765238, “Structure-Based Discovery and Optimization of Benzo[ d]isoxazole Derivatives as Potent and Selective BET Inhibitors for Potential Treatment of Castration-Resistant Prostate Cancer (CRPC)” (J Med Chem, 2018).

Columns and labels:
[1] = molecular target: T1, Bromodomain-containing protein 4 (Homo sapiens, UniProt O60885); assay: Inhibition of HYSGRGK(Ac)GGK(Ac)GLGK(Ac)GGAK(Ac)RHRK(Biotin)-OH binding to recombinant human His6-tagged BRD4 bromodomain 1 (N44 to E168 residues) expressed in Escherichia coli BL21 (DE3) cells measured after 2 hrs by Alphascreen assay
[2] = molecular target: T1, Bromodomain-containing protein 4; assay: Binding affinity to human recombinant His6-tagged BRD4 bromodomain 1 (N44 to E168 residues) expressed in Escherichia coli BL21 (DE3) cells assessed as change in melting temperature at 200 uM incubated for 30 mins by SYPRO orange dye based thermal shift assay
How it was run: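 Thermal shift assay measuring change in melting temperature of each isolated bromodomain module in the presence of compound versus without.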

[3] = tested on: VCaP; assay: cells; details: Homo sapiens, 144 h, read-out: INH
[4] = tested on: LNCaP C4-2B; assay: Antiproliferative activity against AR-positive human C4-2B cells assessed as reduction in cell viability incubated for 96 hrs by cell-titer glo assay; type: functional, cell-based
How it was run: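 Prostate cancer cells treated across a concentration range; viability read by CellTiter-Glo luminescence; experiments in triplicate; IC50 derived from the dose–response curves.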

[5] = molecular target: T1, Bromodomain-containing protein 4; assay: Inhibition of BRD4 bromodomain 1 (unknown origin) by fluorescence polarization assay

| Compound | IC50 [1] | ΔTm [2] | inhibition at 33 µM [3] | IC50 [4] | IC50 [5] |
| --- | --- | --- | --- | --- | --- |
| CCCn1c(-c2cc(Br)c3onc(C)c3c2)nc2ccc(N3CCOCC3)cc21 | 1800 nM | 6.2 °C | – | – | – |
| COc1ccc(OC)c(S(=O)(=O)Nc2cc3c(C)noc3cc2C)c1 | 10700 nM | 2 °C | – | – | – |
| CCCCn1c(-c2ccc3onc(C)c3c2)nc2ccc(N3CCOCC3)cc21 | 1160 nM | 5.9 °C | – | – | – |
| CNC(=O)c1ccc(N2C(=S)N(c3ccc(C#N)c(C(F)(F)F)c3)C(=O)C2(C)C)cc1F [ENZALUTAMIDE] | – | – | 50% | 18 µM | – |
| COc1cc2onc(C)c2cc1NS(=O)(=O)c1ccccc1Cl | 220 nM | 7.8 °C | – | – | – |
| Cc1cc2onc(C)c2cc1NS(=O)(=O)c1ccccc1Cl | 1590 nM | 5.2 °C | – | – | – |
| Cc1cc2onc(C)c2cc1NS(=O)(=O)c1ccc([N+](=O)[O-])cc1 | > 20000 nM | 0.5 °C | – | – | – |
| Cc1cc2onc(C)c2cc1NS(=O)(=O)c1c(Cl)cccc1Cl | > 20000 nM | 1.1 °C | – | – | – |
| COc1ccc(C)cc1S(=O)(=O)Nc1cc2c(C)noc2cc1C | 2130 nM | 4.6 °C | – | – | – |
| Cc1cc2onc(C)c2cc1NS(=O)(=O)c1ccc(Cl)cc1 | > 20000 nM | 1 °C | – | – | – |
| Cc1cc2onc(C)c2cc1NS(=O)(=O)C1CCCCC1 | 2240 nM | 4.5 °C | – | – | – |
| CCCn1c(-c2ccc3onc(C)c3c2)nc2ccc(N3CCOCC3)cc21 | 1370 nM | 6.5 °C | – | – | – |
| COc1ccc(Br)cc1S(=O)(=O)Nc1cc2c(C)noc2cc1C | 620 nM | 7.5 °C | – | – | – |
| Cc1noc2c(Br)cc(-c3nc4ccc(N5CCOCC5)cc4n3CC3CC3)cc12 | 2360 nM | 6 °C | – | – | – |
| COC(=O)c1ccccc1S(=O)(=O)Nc1cc2c(C)noc2cc1C | 6930 nM | 3 °C | – | – | – |
| CCOc1cc2onc(C)c2cc1NS(=O)(=O)c1cc(Br)ccc1OC | 150 nM | 9.2 °C | – | – | – |
| Cc1noc2ccc(-c3nc4ccc(N5CCOCC5)cc4n3CC3CC3)cc12 | 1410 nM | 6.5 °C | – | – | – |
| COc1ccc(Cl)cc1S(=O)(=O)Nc1cc2c(C)noc2cc1C | 1050 nM | 6.5 °C | – | – | – |
| COCCn1c(-c2cc(Br)c3onc(C)c3c2)nc2ccc(N3CCOCC3)cc21 | > 20000 nM | 4.5 °C | – | – | – |
| COc1ccc(S(=O)(=O)Nc2cc3c(C)noc3cc2C)cc1 | > 20000 nM | 1.5 °C | – | – | – |
| COCCn1c(-c2ccc3onc(C)c3c2)nc2ccc(N3CCOCC3)cc21 | 4420 nM | 5 °C | – | – | – |
| CCCOc1cc2onc(C)c2cc1NS(=O)(=O)c1cc(Br)ccc1OC | 420 nM | 6 °C | – | – | – |
| Cc1cc2onc(C)c2cc1NS(=O)(=O)c1ccccc1Br | 1840 nM | 4.4 °C | – | – | – |
| COc1ccc(Br)cc1S(=O)(=O)Nc1cc2c(C)noc2cc1OCC(=O)O | 580 nM | 6.2 °C | – | – | – |

| Compound | IC50 [1] | ΔTm [2] | inhibition at 33 µM [3] | IC50 [4] | IC50 [5] |
| --- | --- | --- | --- | --- | --- |
| Cc1cc2onc(C)c2cc1NS(=O)(=O)c1ccc(F)cc1 | 9820 nM | 2 °C | – | – | – |
| Cc1cc2onc(C)c2cc1NS(=O)(=O)c1ccccc1 | 4960 nM | 2 °C | – | – | – |
| COc1ccc(Br)cc1S(=O)(=O)Nc1cc2c(C)noc2cc1OCC(=O)NCCNC(C)=O | 750 nM | 5.4 °C | – | – | – |
| COc1cc2onc(C)c2cc1NS(=O)(=O)c1cc(Cl)ccc1Cl | 440 nM | 7.3 °C | – | – | – |
| Cc1cc2onc(C)c2cc1NS(=O)(=O)c1ccccc1C(=O)O | 5810 nM | 3.8 °C | – | – | – |
| CCCCS(=O)(=O)Nc1cc2c(C)noc2cc1C | 2550 nM | 5 °C | – | – | – |
| CCC(C)n1c(-c2ccc3onc(C)c3c2)nc2ccc(N3CCOCC3)cc21 (stereo not drawn) | 3620 nM | 4.8 °C | – | – | – |
| Cc1cc2onc(C)c2cc1NS(=O)(=O)C1CCCC1 | 3050 nM | 5 °C | – | – | – |
| Cc1cc2onc(C)c2cc1NS(=O)(=O)c1cc(Cl)ccc1Cl | 2350 nM | 5 °C | – | – | – |
| CCOC(=O)C[C@@H]1N=C(c2ccc(Cl)cc2)c2cc(OC)ccc2-n2c(C)nnc21 | – | – | – | – | 631 nM |
| Cc1noc2c(Br)cc(-c3nc4ccc(N5CCOC[C@@H]5C)cc4n3CC3CCCCC3)cc12 | 320 nM | 7.2 °C | – | – | – |
| Cc1cc2onc(C)c2cc1NS(=O)(=O)c1cccc(Cl)c1Cl | 3550 nM | 4 °C | – | – | – |
| CCNC(=O)COc1cc2onc(C)c2cc1NS(=O)(=O)c1cc(Br)ccc1OC | 1600 nM | 5.1 °C | – | – | – |
| CCCCn1c(-c2cc(Br)c3onc(C)c3c2)nc2ccc(N3CCOCC3)cc21 | 520 nM | 7.2 °C | – | – | – |
| Cc1noc2ccc(-c3nc4ccc(N5CCOCC5)cc4n3Cc3ccccc3)cc12 | 1670 nM | 6 °C | – | – | – |
| CCCS(=O)(=O)Nc1cc2c(C)noc2cc1C | 2470 nM | 4.5 °C | – | – | – |
| COc1ccccc1S(=O)(=O)Nc1cc2c(C)noc2cc1C | 830 nM | 6.6 °C | – | – | – |
| Cc1noc2ccc(-c3nc4ccc(N5CCOCC5)cc4n3CC3CCCCC3)cc12 | 180 nM | 5.4 °C | – | – | – |
| COc1cc2onc(C)c2cc1NS(=O)(=O)c1cc(C)ccc1OC | 470 nM | 7.8 °C | – | – | – |
| CCS(=O)(=O)Nc1cc2c(C)noc2cc1C | 5300 nM | 3 °C | – | – | – |
| COc1ccc(Br)cc1S(=O)(=O)Nc1cc2c(C)noc2cc1O | 230 nM | 9.2 °C | – | – | – |
| COc1cc2onc(C)c2cc1NS(=O)(=O)c1cc(Cl)ccc1OC | 160 nM | 8.7 °C | – | – | – |
| COc1ccc(Br)cc1S(=O)(=O)Nc1cc2c(C)noc2cc1OCC(=O)NCCN1CCOCC1 | 2270 nM | 4.8 °C | – | – | – |
